Reference: ChEMBL document CHEMBL1156993, “Benzyl prolinate derivatives as novel selective KCC2 blockers” (Bioorg Med Chem Lett, 2010)
≈ marks a conversion by molar mass, not a printed value. Values belong to the compound of their own block, whether it stands above or below them. Calls of active or inactive are those of the source. The rule behind the calls is not given here.

Key:
[1] = biological target: T1, Solute carrier family 12 member 5 (Rattus norvegicus, UniProt Q63633); experiment: Antagonist activity of rat KCC2 transporter expressed in human SK-Hep cells assessed as inhibition of N-ethylmaleimide-mediated Rb+ influx after 10 mins by atomic absorption spectroscopy; format: functional, cell-based
T1 sequence (Q63633 whole entry): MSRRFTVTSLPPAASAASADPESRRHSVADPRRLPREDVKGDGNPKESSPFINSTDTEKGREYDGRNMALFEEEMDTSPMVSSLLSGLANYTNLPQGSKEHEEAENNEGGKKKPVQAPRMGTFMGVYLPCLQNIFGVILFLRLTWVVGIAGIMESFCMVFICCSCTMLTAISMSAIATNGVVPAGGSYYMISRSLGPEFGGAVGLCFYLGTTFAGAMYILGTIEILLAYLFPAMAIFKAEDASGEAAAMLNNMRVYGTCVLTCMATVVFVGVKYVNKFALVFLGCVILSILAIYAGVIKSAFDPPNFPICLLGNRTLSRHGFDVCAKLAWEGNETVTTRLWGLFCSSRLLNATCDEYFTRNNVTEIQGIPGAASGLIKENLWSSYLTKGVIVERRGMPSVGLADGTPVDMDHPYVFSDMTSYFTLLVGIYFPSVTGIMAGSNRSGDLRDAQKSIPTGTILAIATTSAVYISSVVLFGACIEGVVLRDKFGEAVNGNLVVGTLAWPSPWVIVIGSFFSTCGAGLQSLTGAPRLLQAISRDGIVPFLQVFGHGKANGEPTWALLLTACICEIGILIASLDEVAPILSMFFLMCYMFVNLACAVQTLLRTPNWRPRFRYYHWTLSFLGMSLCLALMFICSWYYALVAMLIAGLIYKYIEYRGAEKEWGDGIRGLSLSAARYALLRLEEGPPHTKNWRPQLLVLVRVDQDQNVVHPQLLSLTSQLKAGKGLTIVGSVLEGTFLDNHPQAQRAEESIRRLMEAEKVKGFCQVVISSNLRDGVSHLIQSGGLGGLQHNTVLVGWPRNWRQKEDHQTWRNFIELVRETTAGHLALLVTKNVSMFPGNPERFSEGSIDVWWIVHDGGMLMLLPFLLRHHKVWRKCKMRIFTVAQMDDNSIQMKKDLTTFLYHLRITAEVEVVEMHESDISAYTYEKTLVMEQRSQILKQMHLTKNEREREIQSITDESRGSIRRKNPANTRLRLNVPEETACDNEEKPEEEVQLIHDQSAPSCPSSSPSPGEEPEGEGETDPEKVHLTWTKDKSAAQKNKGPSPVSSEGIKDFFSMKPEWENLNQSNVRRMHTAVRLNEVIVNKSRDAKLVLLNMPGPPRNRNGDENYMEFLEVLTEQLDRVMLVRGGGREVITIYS
Outline: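 Rat KCC2 stably expressed in a selected clone. The co-transporter is activated with N-ethylmaleimide in the presence of the test compound, and Rb+ influx is started by adding 5 mM RbCl to the extracellular medium. Influx is stopped after 10 min by repeated washes. Intracellular Rb+ is measured by atomic absorption spectroscopy, and IC50 is reported.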

[2] = Aqueous solubility in PBS buffer at pH 7.4; format: physicochemical
[3] = Antagonist activity to dog NKCC1 transporter expressed in MDCK cells assessed as inhibition of Cl- free medium-stimulated Rb+ influx at 100 uM after 45 mins by atomic absorption spectroscopy; format: functional, Canis lupus familiaris; conditions: for inhibition at 100 µM: Canis lupus familiaris, MDCK, 0.75 h
Outline: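 MDCK cells express endogenous canine NKCC1. NKCC1 is activated by incubating the cells for 2 h in Cl−-free medium. Rb+ influx is then stimulated for 45 min by adding 20 mM RbCl to the extracellular solution. Intracellular Rb+ is quantified by atomic absorption spectroscopy, and results are given as percent inhibition.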

[4] = Intrinsic clearance in rat hepatocytes assessed per 10^6 cells
[5] = Intrinsic clearance in rat microsomes assessed per mg of protein; format: ADME, Microsome
[6] = Half life in Wistar rat at 1 mg/kg, iv; format: ADME, organism-based; parameters: dose 1 mg/kg, route intravenous; conditions: in vivo
Outline: (§1)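 Male Wistar rats are dosed at 1 mg/kg iv for half-life and clearance, and at 6 mg/kg po for AUC, Cmax and oral bioavailability.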

[7] = Clearance in Wistar rat at 1 mg/kg, iv; format: ADME, organism-based; parameters: dose 1 mg/kg, route intravenous; conditions: in vivo; outline: as §1
[8] = AUC in Wistar rat at 6 mg/kg, po; format: ADME, organism-based; parameters: dose 6 mg/kg, route oral; conditions: plasma; outline: as §1
[9] = Oral bioavailability in Wistar rat at 6 mg/kg; format: ADME, organism-based; conditions: in vivo; outline: as §1
[10] = Cmax in Wistar rat at 6 mg/kg, po; format: ADME, organism-based; parameters: dose 6 mg/kg, route oral; conditions: in vivo; outline: as §1
[11] = test system: Mus musculus; experiment: Anticonvulsant activity in audiogenic mouse epilepsy model assessed as inhibition of sound-induced wild running phase of seizure up to 75 mg/kg, ip pretreated 5 mins before acoustic stimulation; format: functional, organism-based; parameters: dose 75 mg/kg
Outline: (§2)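 Mice are pre-selected as responders in a first acoustic challenge (85 dB, 30 s). Wild running, clonic and tonic phases are scored. The next day, compound is given ip 5 min before the same stimulus. The proportion of mice protected against each of the three phases is calculated per group, with N = 10 per dose.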

[12] = test system: Mus musculus; experiment: Anticonvulsant activity in audiogenic mouse epilepsy model assessed as inhibition of sound-induced tonic convulsion phase of seizure up to 75 mg/kg, ip pretreated 5 mins before acoustic stimulation; format: functional, organism-based; parameters: dose 75 mg/kg; outline: as §2
[13] = test system: Mus musculus; experiment: Anticonvulsant activity in audiogenic mouse epilepsy model assessed as inhibition of sound-induced clonic phase of seizure up to 75 mg/kg, ip pretreated 5 mins before acoustic stimulation; format: functional, organism-based; parameters: dose 75 mg/kg; outline: as §2

IC50 [1]: 5 µM
Structure (SMILES): CC(=O)N1CCCC1(Cc1ccccc1)C(=O)OCc1ccc(C(F)(F)F)cc1 (stereo unspecified)

IC50 [1]: > 100 µM
Structure (SMILES): CC(=O)N1CCCC1(Cc1ccccc1)C(=O)O (stereo unspecified)

IC50 [1]: 32 µM
Structure (SMILES): CC(=O)N1CCCC1(Cc1ccccc1)C(=O)N(C)Cc1ccccc1 (stereo unspecified)

IC50 [1]: 80 µM
Structure (SMILES): CCC1(C(=O)OCc2ccccc2)CCCN1C(C)=O (stereo unspecified)

IC50 [1]: 40 µM
Structure (SMILES): CC(=O)N1CCCC1(Cc1ccc(S(C)(=O)=O)cc1)C(=O)OCc1ccccc1 (single isomer, unassigned; (-))

solubility [2]: 2 µg/mL (≈ 4.93 µM) | IC50 [1]: 0.63 µM | hepatocyte CLint [4]: 20 µL/min/1e6 cells | microsomal CLint [5]: 128 µL/min/mg
Structure (SMILES): CC(=O)N1CCCC1(Cc1ccc(C(F)(F)F)cc1)C(=O)OCc1ccccc1 (stereo unspecified)
inhibition at 100 µM [3]: 53%

IC50 [1]: 0.79 µM
Structure (SMILES): CC(=O)N1CCCC1(Cc1ccsc1)C(=O)OCc1ccccc1 (stereo unspecified)

half-life [6]: 2.4 h | clearance [7]: 61 mL/min/kg | solubility [2]: 2 µg/mL (≈ 5.93 µM) | AUC [8]: 8.6 ng·h/mL | bioavailability [9]: 0.5% | IC50 [1]: 0.79 µM | Cmax [10]: 11.9 ng/mL | hepatocyte CLint [4]: 28 µL/min/1e6 cells | microsomal CLint [5]: 385 µL/min/mg
Structure (SMILES): CC(=O)N1CCCC1(Cc1ccccc1)C(=O)OCc1ccccc1 (racemic)
inhibition (INH) [3]: 44%

IC50 [1]: 0.32 µM
Structure (SMILES): O=C(C1CC1)N1CCCC1(Cc1ccccc1)C(=O)OCc1ccccc1 (stereo unspecified)

IC50 [1]: 4 µM
Structure (SMILES): CC(=O)N1CCCC1(Cc1ccccc1)C(=O)OC(C)c1ccccc1 (stereo unspecified)

IC50 [1]: 0.2 µM
Structure (SMILES): CC(=O)N1CCCC1(Cc1ccc(F)cc1)C(=O)OCc1ccccc1 (stereo unspecified)

Structure (SMILES): NS(=O)(=O)c1cc(C(=O)O)c(NCc2ccco2)cc1Cl [FUROSEMIDE]
inhibition at 100 µM [3]: 100%

solubility [2]: 20 µg/mL (≈ 55.2 µM) | IC50 [1]: 0.16 µM | hepatocyte CLint [4]: 31 µL/min/1e6 cells | microsomal CLint [5]: 123 µL/min/mg
Structure (SMILES): CC(=O)N1CCCC1(Cc1ccc(C#N)cc1)C(=O)OCc1ccccc1 (stereo unspecified)
inhibition at 100 µM [3]: 31%

solubility [2]: 0.5 µg/mL (≈ 1.18 µM) | IC50 [1]: 0.06 µM | hepatocyte CLint [4]: 20 µL/min/1e6 cells | microsomal CLint [5]: 356 µL/min/mg
Structure (SMILES): CC(=O)N1CCCC1(Cc1ccc(F)c(C(F)(F)F)c1)C(=O)OCc1ccccc1 (stereo unspecified)
inhibition at 100 µM [3]: 24%

IC50 [1]: 2 µM
Structure (SMILES): CCNC(=O)N1CCCC1(Cc1ccccc1)C(=O)OCc1ccccc1 (stereo unspecified)

IC50 [1]: 8 µM
Structure (SMILES): CC(=O)N1CCCC1(CCc1ccccc1)C(=O)OCc1ccccc1 (stereo unspecified)

IC50 [1]: 2 µM
Structure (SMILES): CC(=O)N1CCCC1(Cc1ccncc1)C(=O)OCc1ccccc1 (stereo unspecified)

solubility [2]: 10 µg/mL (≈ 27.2 µM) | IC50 [1]: 0.4 µM | hepatocyte CLint [4]: 23 µL/min/1e6 cells | microsomal CLint [5]: 333 µL/min/mg
Structure (SMILES): COc1ccc(CC2(C(=O)OCc3ccccc3)CCCN2C(C)=O)cc1 (stereo unspecified)
inhibition at 100 µM [3]: 59%

IC50 [1]: 6 µM
Structure (SMILES): CC(=O)N1CCCC1(Cc1ccccc1)C(=O)OCc1ccccc1Cl (stereo unspecified)

IC50 [1]: 0.32 µM
Structure (SMILES): CC(=O)N1CCCC1(Cc1ccc(Cl)cc1)C(=O)OCc1ccccc1 (stereo unspecified)

Structure (SMILES): CC(=O)N1CCCC1(Cc1ccc(S(C)(=O)=O)cc1)C(=O)OCc1ccccc1 (stereo in doubt; 13)
Activity [11]: inactive | Activity [12]: inactive | Activity [13]: inactive

IC50 [1]: 5 µM
Structure (SMILES): CC(=O)N1CCCC1(Cc1ccccc1C#N)C(=O)OCc1ccccc1 (stereo unspecified)

IC50 [1]: 1.2 µM
Structure (SMILES): CCC(=O)N1CCCC1(Cc1ccccc1)C(=O)OCc1ccccc1 (stereo unspecified)

IC50 [1]: 1.3 µM
Structure (SMILES): CC(=O)N1CCCC1(Cc1ccccc1)C(=O)OCc1ccc(Cl)cc1 (stereo unspecified)
